According to ChEMBL document CHEMBL3108700, “Designing anti-inflammatory drugs from parasitic worms: a synthetic small molecule analogue of the Acanthocheilonema viteae product ES-62 prevents development of collagen-induced arthritis” (J Med Chem, 2013):
Calls of active or inactive are those of the source. No rule for the calls is given here.

Columns and labels:
[1] = target: T1, Toll-like receptor 9 (Mus musculus) (UniProt Q9EQU3); experiment: Inhibition of TLR9 in BALB/c mouse BMDM assessed as downregulation of CpG-stimulated IL-6 level at 5 ug/ml preincubated for 18 hrs followed by CpG challenge measured after 24 hrs by ELISA relative to control
T1 sequence (whole entry): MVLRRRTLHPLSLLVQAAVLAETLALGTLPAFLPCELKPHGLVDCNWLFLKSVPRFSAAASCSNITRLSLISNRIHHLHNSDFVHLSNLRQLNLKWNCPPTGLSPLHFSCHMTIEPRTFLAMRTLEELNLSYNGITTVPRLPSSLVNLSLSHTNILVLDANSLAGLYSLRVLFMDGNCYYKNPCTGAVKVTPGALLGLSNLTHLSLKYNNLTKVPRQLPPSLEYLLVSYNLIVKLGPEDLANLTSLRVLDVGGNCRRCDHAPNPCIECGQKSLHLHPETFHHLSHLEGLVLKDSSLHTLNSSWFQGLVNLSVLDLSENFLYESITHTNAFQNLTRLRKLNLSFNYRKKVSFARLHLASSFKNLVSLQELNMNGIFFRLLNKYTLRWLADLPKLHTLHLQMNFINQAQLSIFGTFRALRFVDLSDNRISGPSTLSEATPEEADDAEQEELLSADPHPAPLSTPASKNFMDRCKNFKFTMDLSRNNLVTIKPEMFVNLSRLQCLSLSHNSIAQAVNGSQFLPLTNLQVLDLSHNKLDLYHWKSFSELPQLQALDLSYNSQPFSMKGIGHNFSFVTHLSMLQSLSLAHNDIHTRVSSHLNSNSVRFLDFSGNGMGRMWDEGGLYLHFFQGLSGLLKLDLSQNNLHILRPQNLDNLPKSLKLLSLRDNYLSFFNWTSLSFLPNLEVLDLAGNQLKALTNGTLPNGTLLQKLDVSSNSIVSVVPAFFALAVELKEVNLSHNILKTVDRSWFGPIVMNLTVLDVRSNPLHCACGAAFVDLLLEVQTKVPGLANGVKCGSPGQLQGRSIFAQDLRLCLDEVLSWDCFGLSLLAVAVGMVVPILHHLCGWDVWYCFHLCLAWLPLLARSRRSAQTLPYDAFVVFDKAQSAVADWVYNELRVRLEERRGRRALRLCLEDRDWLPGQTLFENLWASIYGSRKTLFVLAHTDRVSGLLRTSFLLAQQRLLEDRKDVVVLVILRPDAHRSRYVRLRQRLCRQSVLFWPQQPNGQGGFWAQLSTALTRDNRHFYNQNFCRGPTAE
How it was run: (§1)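 BALB/c male bone marrow macrophages were differentiated 7 days with L929 supernatant (≥99% CD11b+/F4/80+). Cells were plated at 2 × 10^5/well in triplicate, rested overnight, and given compounds at 5 μg/mL for 18 h. They were then stimulated with 100 ng/mL S. minnesota LPS, 10 ng/mL Pam3CSK4 (BLP) or 0.01 μM CpG for 24 h. Supernatant IL-12p40 and IL-6 were measured by ELISA (sensitivity 16 pg/mL).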

[2] = target: T1, Toll-like receptor 9 (Mus musculus); experiment: Inhibition of TLR9 in BALB/c mouse BMDM assessed as downregulation of CpG-stimulated IL-12p40 level at 5 ug/ml preincubated for 18 hrs followed by CpG challenge measured after 24 hrs by ELISA relative to control; how it was run: as §1
TLR2/TLR6 (Mus musculus) [3] = target: T2, TLR2/TLR6 (Mus musculus) (UniProt Q9QUN7+Q9EPW9); experiment: Inhibition of TLR2/6 in BALB/c mouse BMDM assessed as downregulation of BLP-stimulated IL-6 level at 5 ug/ml preincubated for 18 hrs followed by BLP challenge measured after 24 hrs by ELISA relative to control; assay type: protein-complex assay; how it was run: as §1
TLR2/TLR6 (Mus musculus) [4] = target: T2, TLR2/TLR6 (Mus musculus); experiment: Inhibition of TLR2/6 in BALB/c mouse BMDM assessed as downregulation of BLP-stimulated IL-12p40 level at 5 ug/ml preincubated for 18 hrs followed by BLP challenge measured after 24 hrs by ELISA relative to control; assay type: protein-complex assay; how it was run: as §1
[5] = target: T3, Toll-like receptor 4 (Mus musculus) (UniProt Q9QUK6); experiment: Inhibition of TLR4 in BALB/c mouse BMDM assessed as downregulation of LPS-stimulated IL-6 level at 5 ug/ml preincubated for 18 hrs followed by LPS challenge measured after 24 hrs by ELISA relative to control; how it was run: as §1
T3 sequence (whole entry): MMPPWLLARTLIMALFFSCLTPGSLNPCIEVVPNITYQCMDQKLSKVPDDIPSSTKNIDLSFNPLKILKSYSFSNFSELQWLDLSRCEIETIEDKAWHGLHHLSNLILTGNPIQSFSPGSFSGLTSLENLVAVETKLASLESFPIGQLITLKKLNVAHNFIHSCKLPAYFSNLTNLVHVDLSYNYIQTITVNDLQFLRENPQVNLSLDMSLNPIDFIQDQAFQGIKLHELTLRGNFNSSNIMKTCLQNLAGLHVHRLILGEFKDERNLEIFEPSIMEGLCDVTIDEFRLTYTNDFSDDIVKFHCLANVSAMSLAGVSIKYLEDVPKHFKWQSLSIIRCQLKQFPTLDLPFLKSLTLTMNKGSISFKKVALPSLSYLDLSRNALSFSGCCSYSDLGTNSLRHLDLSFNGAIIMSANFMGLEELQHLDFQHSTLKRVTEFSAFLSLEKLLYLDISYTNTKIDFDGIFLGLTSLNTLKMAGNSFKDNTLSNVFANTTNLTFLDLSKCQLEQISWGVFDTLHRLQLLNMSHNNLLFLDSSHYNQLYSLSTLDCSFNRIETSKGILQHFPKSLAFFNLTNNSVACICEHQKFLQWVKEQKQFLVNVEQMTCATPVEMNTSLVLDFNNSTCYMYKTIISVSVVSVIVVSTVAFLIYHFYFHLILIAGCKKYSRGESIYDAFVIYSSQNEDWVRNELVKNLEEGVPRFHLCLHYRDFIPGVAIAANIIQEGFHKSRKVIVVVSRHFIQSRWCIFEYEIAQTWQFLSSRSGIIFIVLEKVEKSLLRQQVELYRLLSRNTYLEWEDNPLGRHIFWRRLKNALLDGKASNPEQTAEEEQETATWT

[6] = target: T3, Toll-like receptor 4 (Mus musculus); experiment: Inhibition of TLR4 in BALB/c mouse BMDM assessed as downregulation of LPS-stimulated IL-12p40 level at 5 ug/ml preincubated for 18 hrs followed by LPS challenge measured after 24 hrs by ELISA relative to control; how it was run: as §1

inhibition [1] | inhibition [2] | inhibition (TLR2/TLR6 (Mus musculus) [3]) | inhibition (TLR2/TLR6 (Mus musculus) [4]) | inhibition [5] | inhibition [6] | Structure (SMILES)
inactive | inactive | inactive | inactive | inactive | inactive | Cc1ccc(CNS(=O)(=O)CCN2CCOCC2)cc1
inactive | inactive | inactive | Active | inactive | Active | C[N+](C)(C)CCOP(=O)(O)Cc1ccc(Br)cc1
inactive | inactive | Active | inactive | Active | inactive | C[N+](C)(C)CCCS(=O)(=O)Cc1ccc(Br)cc1
inactive | inactive | inactive | inactive | inactive | inactive | CN(C)CCOP(=O)(O)Cc1ccc([N+](=O)[O-])cc1
inactive | Active | inactive | inactive | inactive | Active | O=S(=O)(CCN1CCCC1)Nc1ccccc1
inactive | inactive | inactive | inactive | inactive | inactive | Cc1ccc(CS(=O)(=O)NCCN2CCOCC2)cc1
inactive | inactive | inactive | inactive | inactive | inactive | CN(C)CCNS(=O)(=O)Cc1ccccc1
inactive | inactive | inactive | inactive | inactive | inactive | Cc1ccc(CS(=O)(=O)CCCN2CCCC2)cc1
inactive | inactive | inactive | Active | inactive | inactive | O=S(=O)(CCNCCCO)c1ccccc1
inactive | inactive | Active | Active | inactive | inactive | CCCNCCS(=O)(=O)c1ccccc1
Active | inactive | Active | inactive | Active | Active | Cc1ccc(CNS(=O)(=O)CCN(C)CCN(C)C)cc1
inactive | inactive | inactive | inactive | inactive | inactive | O=S(=O)(CCN1CCOCC1)NCc1ccc(Br)cc1
inactive | inactive | inactive | inactive | inactive | inactive | O=S(=O)(Cc1ccccc1)NCCN1CCCC1
inactive | inactive | inactive | inactive | Active | inactive | CN(C)CCCS(=O)(=O)Cc1ccc(Br)cc1
inactive | inactive | inactive | inactive | inactive | inactive | Cc1ccc(CS(=O)(=O)NCCN2CCCC2)cc1
inactive | inactive | inactive | inactive | inactive | inactive | O=S(=O)(CCN1CCCC1)NCc1ccc(Br)cc1
Active | inactive | inactive | Active | inactive | Active | COc1cccc(C(=O)NCCN(C)C)c1
inactive | inactive | inactive | Active | inactive | inactive | O=S(=O)(CCN1CCCC1)c1ccccc1
inactive | inactive | inactive | inactive | inactive | inactive | Cc1ccc(CS(=O)(=O)CCCN(C)C)cc1
inactive | Active | inactive | inactive | inactive | inactive | CN(C)CCS(=O)(=O)NCc1ccc(F)cc1
inactive | inactive | inactive | inactive | inactive | inactive | O=S(=O)(CCN1CCCC1)NCc1ccccc1
inactive | inactive | inactive | inactive | inactive | inactive | Cc1ccc(CS(=O)(=O)NCCCN(C)C)cc1
inactive | inactive | inactive | inactive | inactive | Active | O=S(=O)(CCN1CCCC1)Cc1ccc(Br)cc1

Structure (SMILES) | inhibition [1] | inhibition [2] | inhibition (TLR2/TLR6 (Mus musculus) [3]) | inhibition (TLR2/TLR6 (Mus musculus) [4]) | inhibition [5] | inhibition [6]
CN(C)CCCOP(=O)(O)Oc1ccc(NC(=O)OC(C)(C)C)cc1 | inactive | inactive | inactive | inactive | inactive | inactive
